This is a sample that favours compounds with a hit; in the whole collection about 2.9% have one here.
CHO-K1 Ca ag – M1 agonist counterscreen hit in parental CHO-K1 cells | Fluo-8 calcium fluorescence; scaled to maximal ATP response, vehicle zero | activation, % at 3 µM | hit rate 0.48% among 360,000; in the data active means activation above about 15%;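 further: untransfected CHO-K1 host cells lacking M1 receptor as counterscreen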
CHO parental Ca – counter-screen: ATP calcium response change in parental CHO cells. parental CHO-K1, ATP-induced calcium, Fluo-8 fluorescence. inhibition, % at 5.6 µM. hit rate 0.63% among 330,000. AID 463079;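 active means inhibition above that plate's mean sample inhibition plus 3 SD, cut at about 26% in these data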
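Assay system – parental CHO cells · Reagent – ATP stimulus · Detection – intracellular calcium via Fluo-8 no-wash fluorescent dye · Evaluation – percent inhibition of ATP-evoked calcium rise, normalized to controls · Controls – ATP wells versus no-ATP DMSO wells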
CHO-K1 Ca PAM – M1 PAM counterscreen hit in parental CHO-K1 cells; ATP EC20, Fluo-8 calcium fluorescence; 0% at ATP EC20, 100% at ATP max; activation, % at 3 µM; hit rate 0.02% among 360,000; AID 602247;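 active means activation above the run cutoff, the mean activation of all test compounds plus 3 SD, cut at about 40% in these data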;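 further: peak over basal fluorescence ratio in a 140 s read after ATP addition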
OX1R antag-1 – blocks the human orexin 1 receptor; hit rate 0.43% among 330,000; AID 434989; O43613; inhibition, % at 5 µM; CHO/OX1R cells, Fluo-8 calcium fluorescence, orexin A;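 active means inhibition above its plate's threshold, mean inhibition of all tested compounds on the plate plus 3 SD, cut at about 37% in these data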
Target sequence (O43613 whole entry, looked up): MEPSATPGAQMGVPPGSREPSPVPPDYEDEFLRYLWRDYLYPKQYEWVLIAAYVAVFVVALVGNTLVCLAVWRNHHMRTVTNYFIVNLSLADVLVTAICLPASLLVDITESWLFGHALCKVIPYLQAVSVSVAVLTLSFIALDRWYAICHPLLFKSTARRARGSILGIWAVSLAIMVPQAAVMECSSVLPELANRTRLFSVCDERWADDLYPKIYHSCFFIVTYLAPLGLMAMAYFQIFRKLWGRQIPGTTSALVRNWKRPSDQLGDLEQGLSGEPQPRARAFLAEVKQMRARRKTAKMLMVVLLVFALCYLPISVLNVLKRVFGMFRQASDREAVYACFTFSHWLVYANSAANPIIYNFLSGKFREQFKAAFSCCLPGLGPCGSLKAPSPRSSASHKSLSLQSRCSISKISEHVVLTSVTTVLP
OX1R antag-2 – antagonists of human orexin 1 receptor (OX1R); inhibition, % at 6.6 µM; OX1R-expressing cells, FRET antagonist read-out; hit rate 1.8% among 330,000; O43613; in the data active means inhibition mostly above about 38%, no sharp cut-off; inactive means mostly below about 40%
CHO-K1 Ca antag – M1 antagonist counterscreen hit in parental CHO-K1 cells; AID 602250; hit rate 0.6% among 360,000; ATP-induced calcium, Fluo-8 fluorescence; inhibition, % at 3 µM;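 active means inhibition above a per-plate cutoff, the plate's mean sample inhibition plus 3 SD, cut at about 24% in these data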
Hits are given with their value; . = inactive; / = no result given.

SMILES	CHO-K1 Ca ag	CHO parental Ca	CHO-K1 Ca PAM	OX1R antag-1	OX1R antag-2	CHO-K1 Ca antag
Cn1cc([N+](=O)[O-])c(C(=O)NNC(=O)c2ccc([N+](=O)[O-])cc2Cl)n1	.	.	.	.	44.2	.
CCOC(=O)C1CCN(S(=O)(=O)c2ccc3c(c2)N(C(C)=O)CC(C)S3)CC1 (stereo not drawn)	.	.	.	.	.	.
CCCN(CCC)CCCNC(=O)Cn1cnc2sc(C)c(S(=O)(=O)N3CCOCC3)c2c1=O	.	.	.	.	.	.
N#Cc1c(-c2ccccc2)cc(-c2ccc3c(c2)OCO3)[nH]c1=O	.	.	.	.	.	.
COc1ccc(-c2cc3nc(-c4ccccc4)cc(N4CCN(C(=O)c5ccoc5)CC4)n3n2)cc1	.	/	.	/	/	.
Nc1nnc(Sc2ncccc2[N+](=O)[O-])s1	.	.	.	.	38.6	.
CC1CCCCC12NC(=O)N(CC(=O)NCc1ccccc1Cl)C2=O (stereo not drawn)	.	.	.	.	.	.
Cc1nc(Cl)c(C(=O)NC(C)(C)C)c(C)c1Cl	.	.	.	.	.	.
CCOC(=O)[C@@H](C)NS(=O)(=O)N(Cc1ccccc1)[C@H](C(=O)OC)C(C)C	.	.	.	.	.	.
C=C(C)C1CC=C(C)/C(=N/NC(=O)CCC(=O)Nc2ccccc2Cl)C1 (stereo not drawn)	.	.	.	.	.	.
CCOc1cc(/C=C(\C#N)C(=O)NCc2cccnc2)ccc1O	.	.	.	.	.	32
Cc1ccc(S(=O)(=O)N2CCOC2CNC(=O)C(=O)NCCN2CCOCC2)cc1 (stereo not drawn)	.	.	.	.	.	.
Cc1cc(N/N=C/c2ccc([N+](=O)[O-])o2)nc2ccccc12	.	.	.	.	42.4	.
Nc1nc(N)c(N=O)c(Nc2ccc(Cl)c(Cl)c2)n1	.	/	53	/	/	.
CCOC(=O)N/N=C/c1ccccc1F	.	.	.	.	.	.
Cc1cc(C(C)(C)C)oc1C(=O)N(CC(=O)NC1CCCC1)Cc1ccccc1	.	.	.	.	.	.
COc1ccc(-n2c(C)nc3c(cnn3-c3ccc(Cl)cc3)c2=O)cc1	.	40	.	.	.	.
CN(CC(=O)Nc1c(Cl)cccc1Cl)C(=O)CCc1nc2sc3c(c2c(=O)[nH]1)CCCC3	.	.	.	.	.	.
COC(=O)c1ccc(C(=O)OC)c(NC(=O)COC(=O)C23CC4CC(CC(O)(C4)C2)C3)c1	.	.	.	.	.	33
O=C(OCc1ccccn1)c1ccc(COc2ccc3ccccc3c2)o1	.	47.8	.	.	.	.
O=C(COC(=O)Cc1ccsc1)Nc1cccc(F)c1	.	.	.	.	.	.
CC1(C)C[C@H]2C3=CCC4[C@@]5(C)CC[C@H](O)[C@](C)(CO)C5CC[C@@]4(C)[C@]3(C)CC[C@@]2(C)[C@H](O)[C@@H]1O (stereo partly drawn)	.	.	.	.	.	.
CCc1ccc(Nc2ncc3c(n2)CC(C)(C)CC3=O)cc1	.	.	.	.	.	.
FC(F)Sc1ccc(NC(=S)NC(c2ccccc2)c2ccccc2)cc1	.	39.3	.	.	40.8	.
COc1ccc(OC)c(NC(=O)c2ccc(-c3cccs3)cc2)c1	.	.	.	.	55	.
SMILES	CHO-K1 Ca ag	CHO parental Ca	CHO-K1 Ca PAM	OX1R antag-1	OX1R antag-2	CHO-K1 Ca antag
Cn1c(=O)[nH]c(=O)c2c1nc(N1CCCCC1)n2C/C=N/NC(=O)c1cc(Br)ccc1O	26	.	.	.	.	.
O=C(COC(=O)c1cccc(OC(F)F)c1)Nc1cccc(S(=O)(=O)N2CCCC2)c1	.	.	.	.	.	.
O=C(COC(=O)c1cc([N+](=O)[O-])ccc1N1CCOCC1)c1ccccc1Cl	.	.	.	.	.	.
Nc1ccc(C(=O)OCc2nc3ccccc3s2)cc1	.	.	.	.	.	.
CCOC(=O)CSc1nc2c(sc(=S)n2-c2ccccc2OC)c(=O)n1Cc1ccco1	.	.	.	.	.	28.5
CCOc1ccc(C(=O)CCC(=O)NCC(=O)Nc2c(C)cccc2C)cc1	.	.	.	.	.	.
C=CCn1c(-c2ccc(OC)cc2)nc2nc3ccccc3nc21	.	.	.	.	.	.
CC(NCCCOc1cccc2ccccc12)c1ccccc1 (stereo not drawn)	28.3	.	.	.	.	.
COc1ccccc1C(=O)Nc1sc2c(c1C#N)CCC2	.	.	.	.	.	.
N=c1c(C(=O)NC2CCCC2)cc2c(=O)n3ccccc3nc2n1Cc1ccccc1	.	.	.	.	.	.
CCCC(/C=C/c1ccc(OC(C)=O)cc1)=C1/c2ccccc2C(=O)N1c1ccccc1	.	.	.	.	.	.
Nc1ccc2ccccc2c1C(=O)c1ccccc1	.	/	.	/	/	.
O=C(CCNC(=O)c1ccc([N+](=O)[O-])cc1)NCc1cccs1	.	.	.	.	.	.
CC1CCC(NC(=O)COC(=O)CCC(=O)c2ccc(Cl)s2)CC1 (stereo not drawn)	.	.	.	.	.	.
O=C(Nc1ccc(Cl)cc1F)C1CCCN(C2=NS(=O)(=O)c3ccccc32)C1 (stereo not drawn)	.	/	.	/	/	.
COc1ccccc1P(=O)(Cc1ccccc1)c1ccccc1 (stereo not drawn)	.	.	.	.	.	.
O=C(NC1(C(F)(F)F)N=C(c2ccccc2)NC1=O)c1ccccc1 (stereo not drawn)	.	.	.	.	.	27
O=C(NCc1ccccc1)c1ccc(CN2CCC(Cc3ccccc3)CC2)cc1	27	/	.	/	/	.
CCN(CC)c1ccc2cc(-c3nc4ccccc4[nH]3)c(=O)oc2c1	79.8	79.7	.	112.8	81.2	.
Cc1cccc(OC(=O)NCCOC(=O)N(O)c2ccc(Cl)cc2)c1	.	.	.	.	.	24
CCN(CC)c1ccc2cc(C(=O)NCc3ccc(F)cc3)c(=N)oc2c1	.	.	.	.	.	.
CCOC(=O)c1[nH]c(C)c(/C(O)=C2\C(=O)C(=O)N(CCCN3CCOCC3)C2c2cccnc2)c1C (stereo not drawn)	19	/	.	/	/	.
O=C1CN(C(=O)c2cc3ccccc3oc2=O)C(c2ccc(F)cc2)c2cc(F)ccc2N1 (stereo not drawn)	.	.	.	.	.	25
COc1ccc(N[C@@H]2CCN3C(=O)c4ccccc4[C@@H]3C[C@H]2O)cc1	.	.	.	.	.	.
CCOC(=O)[C@@H]1[C@H]2COc3ccc(Br)cc3[C@@H]2N2C(=O)N(c3ccc(C(F)(F)F)cc3)C(=O)[C@]12C	.	.	.	.	.	.
SMILES	CHO-K1 Ca ag	CHO parental Ca	CHO-K1 Ca PAM	OX1R antag-1	OX1R antag-2	CHO-K1 Ca antag
Cc1cc(N2CCN(S(=O)(=O)c3ccc(Cl)cc3)CC2)c2ccccc2n1	.	57.9	.	.	.	.
CCOc1ccccc1NCc1cc(=O)oc2cc(C)ccc12	.	.	.	.	46.5	.
Cc1c(NC(=S)N/N=C/c2ccc(N(C)C)cc2)c(=O)n(-c2ccccc2)n1C	.	.	.	.	.	.
Cc1c(NC(=O)CN2C(=O)c3cccc4cccc2c34)c(=O)n(-c2ccccc2)n1C	.	.	.	.	75.8	.
O=C(CNC(=O)c1ccco1)N=Nc1c(O)[nH]c2ccc(Br)cc12	.	.	.	.	36.4	.
CCN(CC)c1ccc2cc(-c3nc(-c4ccc(OC)cc4)cs3)c(=O)oc2c1	/	97.5	/	106.1	.	/
CCCC(=O)Nc1ccccc1-c1nnc(SC)[nH]c1=O	.	.	.	.	.	28.2
NS(=O)(=O)c1cccc(NC(=O)COC(=O)Cc2n[nH]c(=O)c3ccccc23)c1	.	.	.	.	.	.
Cc1ccc2nc(SCc3nc4c(cnn4-c4ccccc4)c(=O)[nH]3)[nH]c2c1	.	39	.	80	90	27

Screening results deposited in PubChem BioAssay by The Scripps Research Institute Molecular Screening Center.
